Results of several laboratories.
Compare with care: the assays were run in different laboratories.
Read-out: cell growth or viability

Structure (SMILES)	cell line	assay	conditions	measurement	value
CC(C)(CO)C(=O)SCCOP(=O)(NCc1ccccc1)OC[C@H]1O[C@@H](n2cnc3c(=O)[nH]c(N)nc32)[C@](C)(O)[C@@H]1O (mixture of isomers)	Huh-7	–	replicon	CC50	> 10 µM
O=c1c(O[C@@H]2O[C@H](CO)[C@@H](O)[C@H](O)[C@H]2O)c(-c2ccc(O)cc2)oc2cc(O)cc(O)c12	HepG2	WST-1	–	IC50	37.8 µM
CCOC(=O)CCc1ccccc1OP(=O)(OC[C@H]1O[C@@H](n2cnc3c(N)nc(N)nc32)[C@](C)(O)[C@@H]1O)Oc1ccccc1CCC(=O)OCC	Huh-7	–	replicon	CC50	> 10 µM
COC(=O)[C@@H]1[C@@H](c2ccccc2)[C@]2(c3ccc(OC)cc3)Oc3cc(OC)cc(OC)c3[C@@]23N=C(C)N[C@@]13O	HepG2	MTT	24 h	CC50	0.0658 µM
CCC/C=C/C=C/C(=O)O[C@H]1/C(=C/C(=O)OC)C[C@H]2C[C@H]([C@@H](C)O)OC(=O)C[C@H](O)C[C@@H]3C[C@H](OC(C)=O)C(C)(C)[C@](O)(C[C@@H]4C/C(=C/C(=O)OC)C[C@H](/C=C/C(C)(C)[C@]1(O)O2)O4)O3	BGM	MTS	5 days	CC50	~100 µM
CC(C)[C@H](N)C(=O)N1CCC[C@H]1B(O)O	HEK-293T	ATP luminescence	60 µM, 5 days	viability	97%
CCCCCCCCCCOc1cc2c(O)c(C(=O)OCC)cnc2cc1OCC	Huh-7	–	72 h	IC50	> 100 µM
CC(C)(C)C(O)C(Oc1ccc(-c2ccccc2)cc1)n1cncn1 (centres unmarked)	Huh-7	MTT	24 h	CC50	> 400 µM
